Data from ChEMBL document CHEMBL4376872, “Scaffold Hopping of Natural Product Evodiamine: Discovery of a Novel Antitumor Scaffold with Excellent Potency against Colon Cancer” (J Med Chem, 2020).

Experiments:
[1] = Toxicity in mouse xenografted with human HCT116 cells assessed as reduction in body weight at 0.5 mg/kg, ip qd for 21 days administration starting from 10 days after tumor cell implantation measured every 2 or 4 days till the end of the treatment period; type: organism-based; conditions: in vivo
How it was run: (§1)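 Nude mice bearing HCT116 xenografts were given intraperitoneal doses on 21 consecutive days, with n = 6 per group including an untreated control group. Body weight was recorded to assess toxicity. Data are mean ± SEM, compared with the control group by Student's t test.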

HCT-116 [2] = experiment: Antitumor activity against human HCT116 cells xenografted in mouse assessed as reduction in tumor growth at 0.5 mg/kg, ip qd for 21 days administration starting from 10 days after tumor cell implantation measured every 2 or 4 days till the end of the treatment period relative to control; type: functional; conditions: HCT-116, ip, read-out: TGI
How it was run: (§2)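 HCT116 xenografts in nude mice; intraperitoneal dosing on 21 consecutive days; tumour growth inhibition (TGI) versus untreated control, with body weight recorded. n = 6 mice per group; mean ± SEM; significance by Student's t test versus control.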

HCT-116 [3] = experiment: Antiproliferative activity against human HCT116 cells assessed as reduction in cell viability incubated for 72 hrs by CCK8 assay; type: functional, cell-based; conditions: HCT-116, 72 h
HCT-116 [4] = experiment: Antitumor activity against human HCT116 cells xenografted in mouse assessed as reduction in tumor growth at 16 mg/kg, ip qd for 21 days administration starting from 10 days after tumor cell implantation measured every 2 or 4 days till the end of the treatment period relative to control; type: functional; conditions: HCT-116, ip, read-out: TGI; how it was run: as §2
[5] = Aqueous solubility of compound at pH 7.4; type: physicochemical
MDA-MB-435 = experiment: Antiproliferative activity against human MDA-MB-435 cells assessed as reduction in cell viability incubated for 72 hrs by CCK8 assay; type: functional, cell-based; conditions: MDA-MB-435, 72 h
[6] = Toxicity in mouse xenografted with human HCT116 cells assessed as reduction in body weight at 16 mg/kg, ip qd for 21 days administration starting from 10 days after tumor cell implantation measured every 2 or 4 days till the end of the treatment period; type: organism-based; conditions: in vivo; how it was run: as §1
A549 = experiment: Antiproliferative activity against human A549 cells assessed as reduction in cell viability incubated for 72 hrs by CCK8 assay; type: functional, cell-based; conditions: A549, 72 h

IC50 (HCT-116 [3]) [µM] | solubility [5] [µg/mL] | IC50 (MDA-MB-435) [µM] | IC50 (A549) [µM] | SMILES | Activity [1] | inhibition in vivo at 0.5 mg/kg (HCT-116 [2]) [%] | inhibition in vivo at 16 mg/kg (HCT-116 [4]) [%] | Activity [6]
 |  |  |  | CC[C@@]1(O)C(=O)OCc2c1cc1n(c2=O)Cc2cc3c(CN(C)C)c(O)ccc3nc2-1 [TOPOTECAN] | Toxic | 68.5 |  | 
87.2 | 850 | > 200 | > 200 | COc1ccc2c(c1)cc1n2CCn2c-1[n+](C)c1ccc(F)cc1c2=O |  |  | 66.6 | Non-Toxic
